Source: PubChem BioAssay AID2369 (The Scripps Research Institute Molecular Screening Center, 2010)
Active and inactive are the calls of the source. How the calls were made is not given here.

target: Protein phosphatase methylesterase 1 (Mus musculus) (UniProt Q8BVQ5); test: PME-1 probe labeling blockade in lysate – cell lysate, mouse brain cytosol, FP-rhodamine, in-gel fluorescence, orthogonal assay for PME-1 inhibitor project, late-stage follow-up (AID 2369); settings: FP-rhodamine gel ABPP, band fluorescence, at 20 µM, hits give high values
In short: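 Test system: native PME-1, mouse brain cytosol. Timing: compound pre-incubation 30 min at 25 °C, probe labeling 45 min. Technique: gel fluorescence scan.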

Chain of Protein phosphatase methylesterase 1 (Mus musculus) (Q8BVQ5 whole entry, looked up): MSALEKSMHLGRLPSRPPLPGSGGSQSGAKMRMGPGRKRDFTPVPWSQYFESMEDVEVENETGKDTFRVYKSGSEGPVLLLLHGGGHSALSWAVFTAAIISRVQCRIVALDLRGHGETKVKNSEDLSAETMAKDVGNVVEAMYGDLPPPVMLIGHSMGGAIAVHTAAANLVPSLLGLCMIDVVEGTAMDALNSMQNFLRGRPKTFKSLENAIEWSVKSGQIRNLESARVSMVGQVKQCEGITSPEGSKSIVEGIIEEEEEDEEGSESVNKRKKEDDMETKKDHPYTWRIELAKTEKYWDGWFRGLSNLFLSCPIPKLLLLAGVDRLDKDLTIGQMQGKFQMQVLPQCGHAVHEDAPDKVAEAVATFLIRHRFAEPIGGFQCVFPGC

SMILES | inhibition
CS(=O)(=O)/C(C#N)=C\c1ccc(-n2cc(/C=C(/C#N)S(C)(=O)=O)c3ccccc32)cc1 | 0% (inactive)
N#C/C(=C\c1cccn1S(=O)(=O)c1cccc(C#N)c1)S(=O)(=O)c1ccc(Cl)cc1 | 85%
N#C/C(=C\c1cccn1S(=O)(=O)c1cccc(C#N)c1)S(=O)(=O)c1ccc(Br)cc1 | 70%
CCSc1ncc(/C=C(/C#N)S(C)(=O)=O)n1C | 0% (inactive)
Cc1ccc(-c2nc3sccn3c2/C=C(\C#N)S(C)(=O)=O)cc1 | 0% (inactive)
N#C/C(=C\c1cccn1S(=O)(=O)c1cccc(OC(F)(F)F)c1)S(=O)(=O)c1ccc(F)cc1 | 75%
CS(=O)(=O)/C(C#N)=C/c1cccn1-c1ccc(C(F)(F)F)cc1 | 0% (inactive)
Cc1cc(C)n(-c2ccc(-n3cccc3/C=C(\C#N)S(C)(=O)=O)cc2)n1 | 0% (inactive)
CS(=O)(=O)/C(C#N)=C/c1cn(Cc2cnc(Cl)s2)c2ccccc12 | 0% (inactive)
CS(=O)(=O)/C(C#N)=C/c1cccn1-c1ccc(OC(F)(F)F)cc1 | 0% (inactive)

Second part, the compound after the results:

inhibition | SMILES
80% | N#C/C(=C\c1cccn1S(=O)(=O)c1cccc(Cl)c1)S(=O)(=O)c1ccc(F)cc1
60% (inactive) | N#C/C(=C\c1cccn1S(=O)(=O)c1cccc(C(=O)O)c1)S(=O)(=O)c1ccc(F)cc1
60% (inactive) | COc1cccc(S(=O)(=O)n2cccc2/C=C(\C#N)S(=O)(=O)c2ccc(F)cc2)c1
0% (inactive) | Cc1cc(C)n(-c2ccc(-n3cccc3/C=C(/C#N)S(=O)(=O)c3ccccc3)cc2)n1
0% (inactive) | COc1ccc2[nH]c(/C=C(\C#N)S(C)(=O)=O)cc2c1
0% (inactive) | N#C/C(=C\c1cccn1-c1ccc(OC(F)(F)F)cc1)S(=O)(=O)c1ccccc1
0% (inactive) | Cc1ccc(-n2cccc2/C=C(\C#N)S(C)(=O)=O)c([N+](=O)[O-])c1
0% (inactive) | COC(=O)c1[nH]c2ccccc2c1/C=C(\C#N)S(C)(=O)=O
0% (inactive) | N#C/C(=C\c1cccn1-c1cc(Cl)cc(Cl)c1)S(=O)(=O)c1ccccc1
90% | N#C/C(=C\c1cccn1S(=O)(=O)c1cccc([N+](=O)[O-])c1)S(=O)(=O)c1ccc(F)cc1
0% (inactive) | N#C/C(=C\c1cccn1-c1ccc(Cl)cc1)S(=O)(=O)c1ccccc1
0% (inactive) | CS(=O)(=O)/C(C#N)=C\c1cnc(S(=O)(=O)c2ccccc2)s1
0% (inactive) | Cc1cc(C)c(/C=C(\C#N)S(=O)(=O)c2ccccc2)[nH]1
